# Data taken from ChEMBL document CHEMBL1123247, “Nucleoside conjugates. 7. Synthesis and antitumor activity of 1-beta-D-arabinofuranosylcytosine conjugates of ether lipids” (J Med Chem, 1986).
# Tests used:
# L1210 [1] = assay: Antitumor activity against the ip implanted L1210 leukemia in mice expressed as optimal dose (1 qd treatment schedule) required to produce greatest increase in life span was determined; assay type: functional, Mus musculus
# Outline: (§1)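 DBA/2J mice, groups of 6 (23-28 g), were inoculated ip with 1 × 10^6 L1210 cells on day 0. Dosing was ip from 24 h, in 0.9% NaCl with 0.5% Tween-80 (sonicated solution or suspension). Mice were observed daily until death or day 45. Median survival T/C followed NCI protocols, and ILS = (T/C − 1) × 100. Active range means doses giving ILS ≥25%; optimal dose means greatest ILS.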
# P388 leukemia (mouse) = assay: Antitumor activity was determined against the ip implanted P388 leukemia in mice by 45-day survivors in mice at 100 mg/kg (treatment of 1qd schedule) dosage; settings: route intraperitoneal
# L1210 [2] = assay: Antitumor activity was determined against the ip implanted L1210 leukemia in mice by median survival time at 200 mg/kg (treatment of 1qd schedule) dosage; 17.5/7.0; settings: route intraperitoneal
# L1210 [3] = assay: Antitumor activity was determined against the ic implanted L1210 lymphoid leukemia in mice by percent increase in life span at 100 mg/kg (1 qd treatment schedule) dosage; assay type: functional, Mus musculus
# Outline: (§2)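 DBA/2J mice, groups of 6 (26-32 g), got 1 × 10^5 L1210 cells ic on day 0. Dosing was ip starting 24 h later, as a sonicated solution or suspension in 0.9% NaCl with 0.5% Tween-80, over a wide dose range. Mice were followed daily until death. Median survival T/C was taken from survivors per NCI protocols, and ILS = (T/C − 1) × 100. Active range means doses giving ILS ≥25%; optimal dose means greatest ILS.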
# L1210 [4] = assay: Antitumor activity was determined against the ip implanted L1210 leukemia in mice by range in survival days at 200 mg/kg (treatment of 1qd schedule) dosage; Range is 12->45; assay type: functional, Mus musculus; settings: route intraperitoneal
# Outline: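 DBA/2J mice, 23-28 g, in groups of 6, were inoculated ip with 1×10^6 L1210 cells on day 0. Dosing was ip starting 24 h later on the stated daily schedules. Conjugates were given as sonicated solutions and reference prodrugs as suspensions in 0.9% NaCl with 0.5% Tween-80. Mice were observed daily until death or 45 days. Median survival T/C was calculated from survivors per NCI protocols.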
# P388 [5] = assay: Antitumor activity was determined against the ip implanted P388 leukemia in mice by percent increase in life span at 100 mg/kg (treatment of 1qd schedule) dosage; settings: route intraperitoneal
# L1210 [6] = assay: Antitumor activity was determined against the ic implanted L1210 lymphoid leukemia in mice by […] at 100 mg/kg (1 qd treatment schedule) dosage; 17.5-7.0; assay type: functional, Mus musculus; outline: as §2
# P388 [7] = assay: Antitumor activity against the ip implanted P388 leukemia in mice expressed as optimal dose (1 qd treatment schedule) required to produce greatest increase in life span was determined; assay type: functional, Mus musculus
# Outline: (§3)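 P388 leukemia: 1 × 10^6 cells were given ip on day 0 to DBA/2J mice, groups of 6 (23-33 g). Treatment was ip from 24 h after inoculation, vehicle 0.9% NaCl with 0.5% Tween-80. Mice were observed daily until death or 45 days. Median survival T/C was calculated from survivors per NCI protocols, and ILS = (T/C − 1) × 100. Active range means doses giving ILS ≥25%; optimal dose means greatest ILS.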
# P388 [8] = assay: Antitumor activity was determined against the ip implanted P388 leukemia in mice by percent median survival rate (treated/control) at 100 mg/kg (treatment of 1qd schedule) dosage; >45.0/12.0; settings: route intraperitoneal
# P388 [9] = assay: Antitumor activity was determined against the ip implanted P388 leukemia in mice by range in survival days at 100 mg/kg (treatment of 1qd schedule) dosage; Range is 28->45; settings: route intraperitoneal
# L1210 [10] = assay: Antitumor activity was determined against the ic implanted L1210 lymphoid leukemia in mice by change in […] at 100 mg/kg (1 qd treatment schedule) dosage; assay type: functional, Mus musculus
# Outline: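 DBA/2J mice, 6 per group (wt 26-32 g), inoculated ic with 1×10^5 L1210 cells on day 0. Dosing ip began 24 h after inoculation, with a sonicated solution or suspension in 0.9% NaCl containing 0.5% Tween-80, given over a range of doses. Animals were followed daily until death. Body weight change, median survival T/C, and %ILS = (T/C − 1) × 100 were computed from survivors per NCI protocols.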
# L1210 [11] = assay: Antitumor activity against the ic implanted L1210 lymphoid leukemia in mice expressed as optimal dose (1 qd treatment schedule) required to produce greatest increase in life span was determined; assay type: functional, Mus musculus; outline: as §2
# L1210 [12] = assay: Antitumor activity was determined against the ip implanted L1210 leukemia in mice by percent increase in life span at 200 mg/kg (treatment of 1qd schedule) dosage; assay type: functional, Mus musculus; settings: route intraperitoneal
# Outline: (§4)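 DBA/2J mice in groups of 6 (wt 23-28 g) were inoculated ip with 1×10^6 L1210 cells on day 0. Dosing was ip from 24 h, in 0.9% NaCl with 0.5% Tween-80 (conjugates sonicated), across a range of doses. Mice were observed daily until death or 45 days. Median T/C was computed from survivors per NCI protocols, and ILS = (T/C − 1)×100.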
# L1210 [13] = assay: Antitumor activity was determined against the ip implanted L1210 leukemia in mice by change in […] at 200 mg/kg (treatment of 1qd schedule) dosage; assay type: functional, Mus musculus; settings: route intraperitoneal
# Outline: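 DBA/2J mice, 6 per group (wt 23-28 g), inoculated ip with 1×10^6 L1210 cells on day 0. Treatment was given ip in 0.9% NaCl with 0.5% Tween-80, starting 24 h later. Weight change was taken on day 8. Mice were observed daily until death or 45 days. Median survival T/C and %ILS = (T/C − 1) × 100 came from survivors per NCI protocols, and 45-day survivors were counted.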
# L1210 [14] = assay: Antitumor activity was determined against the ip implanted L1210 leukemia in mice by 45-day survivors in mice at 200 mg/kg (treatment of 1qd schedule) dosage; assay type: functional, Mus musculus; settings: route intraperitoneal; outline: as §4
# P388 [15] = assay: Antitumor activity was determined against the ip implanted L1210 leukemia in mice by change in […] at 100 mg/kg (treatment of 1qd schedule) dosage; assay type: functional, Mus musculus; settings: route intraperitoneal, in the assay text read “P388 leukemia” for “L1210 leukemia”
# P388 [16] = assay: Antitumor activity against ip implanted P388 leukemia in mice expressed as active dose range (1 qd treatment schedule) required to produce increase in life span by >25% was determined; Range is 50-100; assay type: functional, Mus musculus; outline: as §3
# L1210 [17] = assay: Antitumor activity against ip implanted L1210 leukemia in mice expressed as active dose range (1 qd treatment schedule) required to produce increase in life span by >25% was determined; Range is 100-250; assay type: functional, Mus musculus; outline: as §1
# L1210 [18] = assay: Antitumor activity was determined against the ic implanted L1210 lymphoid leukemia in mice by range in survival days at 100 mg/kg (1 qd treatment schedule) dosage; Range is 14-18; assay type: functional, Mus musculus
smiles,measurement,setting,value
CCCCCCCCCCCCCCCC(=O)OC[C@H]1O[C@@H](n2ccc(N)nc2=O)[C@@H](O)[C@@H]1O,Optimal dose,L1210 [1],200 mg/kg/day
same,Survivors,P388 leukemia (mouse),4
same,median survival time,L1210 [2],17.5 days
same,ILS,L1210 [3],150
same,Range,L1210 [4],12
same,ILS,P388 [5],>275
same,median survival time,L1210 [6],17.5 days
same,Optimal dose,P388 [7],100 mg
same,median survival time,P388 [8],> 45 days
same,Range,P388 [9],28
same,Weight change,L1210 [10],-2.03 g mouse-1
same,Optimal dose,L1210 [11],100 mg
same,ILS,L1210 [12],150
same,Weight change,L1210 [13],2 g mouse-1
same,Survivors,L1210 [14],1
same,Weight change,P388 [15],0.3 g mouse-1
same,Active dose range,P388 [16],50 mg/kg/day
same,Active dose range,L1210 [17],100 mg/kg/day
same,Range,L1210 [18],14
